From ChEMBL document CHEMBL1145465, “PhoU is a persistence switch involved in persister formation and tolerance to multiple antibiotics and stresses in Escherichia coli” (2007) come the findings set out here.

In test [1] the test system is Escherichia coli. As to the kind of experiment: Antibacterial activity against Escherichia coli K12 PhoU wild type W3110 assessed as cell count in log phase at […] after 6 days. The test is classed as functional, organism-based.
In test [2] the test system is Escherichia coli. As to the kind of experiment: Antibacterial activity against Escherichia coli K12 containing PhoU mutant assessed as bacterial killing log phase at 3 ug/ml after 6 days. The class given is functional.
For test [3], the system named is Escherichia coli. Put plainly: Antibacterial activity against Escherichia coli K12 PhoU wild type W3110 assessed as cell count in stationary phase at 2 mg/ml after 6 days.
Test [4] relates to Escherichia coli. Put plainly: Antibacterial activity against Escherichia coli K12 containing PhoU mutant assessed as bacterial killing stationary phase at 2 mg/ml after 6 days.
Test [5] relates to Escherichia coli. Put plainly: Antibacterial activity against Escherichia coli K12 PhoU wild type W3110 at 50 ug/ml after 48 hrs by disc diffusion method. The test is classed as functional. In a few lines: (§1)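 Kirby-Bauer disc assay. Log-phase LB broth culture (10⁸ bacteria) was spread on LB agar for confluent growth. 7 mm nitrocellulose discs soaked in antibiotic solution at the listed concentration were placed on the agar. Inhibition zone diameter (mm) was measured after 48 h at 37°C.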
In general terms: A growth-free zone around the sample is the usual read-out of agar diffusion tests.

Test [6] has as its system Escherichia coli. Put plainly: Antibacterial activity against Escherichia coli K12 mutant JHU313 at 50 ug/ml after 48 hrs by disc diffusion method. The class given is functional. In short, it runs like this:
(§2)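 Kirby-Bauer disc assay: log-phase LB culture was spread on LB agar for confluent growth. 7-mm nitrocellulose discs were soaked in antibiotic at the listed concentration and placed on the agar. After 48 h at 37°C, the diameter of the inhibition zone was measured in mm.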

Test [7] concerns Escherichia coli. As to the kind of experiment: Antibacterial activity against Escherichia coli K12 mutant JHU313 containing plasmid PhoU at 50 ug/ml after 48 hrs by disc diffusion method. The class given is functional. In short, it runs like this: as §2
In test [8] the test system is Escherichia coli. Put plainly: Antibacterial activity against Escherichia coli K12 mutant JHU313 containing plasmid vector at 50 ug/ml after 48 hrs by disc diffusion method. The test is classed as functional. In short, it runs like this: (§3)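 Kirby-Bauer paper-disc assay: log-phase E. coli (10⁸ bacteria) grown in LB broth, spread on LB agar for confluent growth; 7 mm nitrocellulose discs soaked with antibiotic solution at the listed concentration (μg/ml) placed on surface; incubated 37°C for 48 h; diameter of growth-inhibition zone measured in mm. Strain is the phoU transposon mutant transformed by electroporation with empty vector control.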

Test [9] has as its system Escherichia coli. As to the kind of experiment: Antibacterial activity against Escherichia coli K12 PhoU wild type W3110 at 12.5 ug/ml after 48 hrs by disc diffusion method. The class given is functional. In a few lines: as §1
Test [10] concerns Escherichia coli. As to the kind of experiment: Antibacterial activity against Escherichia coli K12 mutant JHU313 at 12.5 ug/ml after 48 hrs by disc diffusion method. The test is classed as functional. In short, it runs like this: as §2
The subject of test [11] is Escherichia coli. As to the kind of experiment: Antibacterial activity against Escherichia coli K12 mutant JHU313 containing plasmid PhoU at 12.5 ug/ml after 48 hrs by disc diffusion method. The test is classed as functional. In short, it runs like this: as §2
For test [12], the system named is Escherichia coli. As to the kind of experiment: Antibacterial activity against Escherichia coli K12 mutant JHU313 containing plasmid vector at 12.5 ug/ml after 48 hrs by disc diffusion method. The test is classed as functional. In short, it runs like this:
as §2

Test [13] concerns Escherichia coli. As to the kind of experiment: Antibacterial activity against Escherichia coli K12 PhoU wild type W3110 at 25 ug/ml after 48 hrs by disc diffusion method. The test is classed as functional. In a few lines: as §1
Test [14] deals with Escherichia coli. Put plainly: Antibacterial activity against Escherichia coli K12 mutant JHU313 at 25 ug/ml after 48 hrs by disc diffusion method. The test is classed as functional. In short, it runs like this: as §2
In test [15] the test system is Escherichia coli. As to the kind of experiment: Antibacterial activity against Escherichia coli K12 mutant JHU313 containing plasmid PhoU at 25 ug/ml after 48 hrs by disc diffusion method. The class given is functional. In short, it runs like this:
as §2

Test [16] has as its system Escherichia coli. As to the kind of experiment: Antibacterial activity against Escherichia coli K12 mutant JHU313 containing plasmid vector at 25 ug/ml after 48 hrs by disc diffusion method. The class given is functional. In short, it runs like this: as §3
The subject of test [17] is Escherichia coli. Put plainly: Antibacterial activity against Escherichia coli K12 PhoU wild type W3110 at 2 ug/ml after 48 hrs by disc diffusion method. The class given is functional. In short, it runs like this: (§4)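 Kirby-Bauer disc assay. Log-phase LB culture (10⁸ bacteria) was spread for confluent growth on LB agar. 7 mm nitrocellulose discs soaked in antibiotic at the listed concentrations were laid on the agar. Inhibition zone diameter (mm) was measured after 48 h at 37°C.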

The test system of test [18] is Escherichia coli. As to the kind of experiment: Antibacterial activity against Escherichia coli K12 mutant JHU313 at 2 ug/ml after 48 hrs by disc diffusion method. The class given is functional. In short, it runs like this: as §2
Test [19] concerns Escherichia coli. As to the kind of experiment: Antibacterial activity against Escherichia coli K12 mutant JHU313 containing plasmid PhoU at 2 ug/ml after 48 hrs by disc diffusion method. The class given is functional. In a few lines: as §2
Test [20] deals with Escherichia coli. As to the kind of experiment: Antibacterial activity against Escherichia coli K12 PhoU wild type W3110 at 1 ug/ml after 48 hrs by disc diffusion method.
In test [21] the test system is Escherichia coli. Put plainly: Antibacterial activity against Escherichia coli K12 PhoU wild type W3110 after 16 hrs by serial dilution method. The test is classed as functional. The conditions noted are these: K12, 16 h. In short, it runs like this: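 Serial twofold antibiotic dilutions in LB broth; log-phase inoculum 10⁶ to 10⁷ bacteria/ml; 16 h at 37°C. MIC was the lowest concentration with no visible growth. MBC was the concentration giving a 100-fold CFU drop below the seeded inoculum.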

For test [22], the system named is Escherichia coli. Put plainly: Antibacterial activity against Escherichia coli K12 mutant JHU313 after 16 hrs by serial dilution method. The class given is functional. The conditions noted are these: K12, 16 h. In short, it runs like this:
(§5)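 Twofold serial antibiotic dilutions in LB broth were seeded with 10⁶–10⁷ bacteria/ml from log-phase culture and incubated 16 h at 37°C. MIC was taken as the lowest concentration with no visible growth. MBC was taken as the concentration giving a 100-fold CFU drop from the inoculum.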

Test [23] concerns Escherichia coli. As to the kind of experiment: Antibacterial activity against Escherichia coli K12 mutant JHU313 containing plasmid PhoU after 16 hrs by serial dilution method. The test is classed as functional. The conditions noted are these: K12, 16 h. In a few lines: as §5
Test [24] concerns Escherichia coli. Put plainly: Antibacterial activity against Escherichia coli K12 mutant JHU313 containing plasmid vector after 16 hrs by serial dilution method. The test is classed as functional. The conditions noted are these: K12, 16 h. In a few lines: as §5
Test [25] relates to Escherichia coli. Put plainly: Antibacterial activity against Escherichia coli K12 mutant JHU313 containing plasmid vector at 2 ug/ml after 48 hrs by disc diffusion method. The class given is functional. In a few lines:
as §2

The subject of test [26] is Escherichia coli. Put plainly: Antibacterial activity against Escherichia coli K12 PhoU wild type W3110 at 0.5 ug/ml after 48 hrs by disc diffusion method. The test is classed as functional. In short, it runs like this:
as §4

Test [27] relates to Escherichia coli. Put plainly: Antibacterial activity against Escherichia coli K12 mutant JHU313 at 0.5 ug/ml after 48 hrs by disc diffusion method. The class given is functional. In short, it runs like this: as §2
Test [28] has as its system Escherichia coli. As to the kind of experiment: Antibacterial activity against Escherichia coli K12 mutant JHU313 containing plasmid PhoU at 0.5 ug/ml after 48 hrs by disc diffusion method. The class given is functional. In short, it runs like this: as §2
For test [29], the system named is Escherichia coli. Put plainly: Antibacterial activity against Escherichia coli K12 mutant JHU313 containing plasmid vector at 0.5 ug/ml after 48 hrs by disc diffusion method. The class given is functional. In a few lines:
as §2

The test system of test [30] is Escherichia coli.
In test [31] the test system is Escherichia coli. This is another data set of the same source.
For test [32], the system named is Escherichia coli. The source holds these as a separate data set.

In brackets after ≈: the same amount, converted by molar mass. Activity calls are given as the source filed them.

Regarding `NC(=O)c1cnccn1` [PYRAZINAMIDE], the outcome in the test with Escherichia coli [1] and with Escherichia coli [4] was Active. For the same compound, the CFU in the test on Escherichia coli [2] is 1 10^6/ml; in the test on Escherichia coli [3], 6.7 10^6/ml.
Turning to `CN(C)[C@@H]1C(O)=C(C(N)=O)C(=O)[C@@]2(O)C(O)=C3C(=O)c4c(O)cccc4[C@@](C)(O)[C@H]3C[C@@H]12` [TETRACYCLINE], the inhibition zone (IZ) with Escherichia coli [5] is 23 mm; in the test on Escherichia coli [6] it was 32 mm; with Escherichia coli [7], 32 mm; in the test with Escherichia coli [8], 34 mm; with Escherichia coli [9], 22 mm; in the test on Escherichia coli [10], 26 mm. The inhibition zone (IZ) in the test with Escherichia coli [11] stood at 30 mm; with Escherichia coli [12] it was 34 mm; in the test with Escherichia coli [13], 23 mm; in the test on Escherichia coli [14] it was 32 mm; in the test with Escherichia coli [15], 32 mm; in the test with Escherichia coli [16], 34 mm.
By MBC is commonly meant the smallest concentration meeting the test's criterion for killing. Higher therefore signals weaker bactericidal potency. For orientation: MIC means the lowest concentration found to suppress growth. Lower therefore signals greater potency. As to `COc1cc(Cc2cnc(N)nc2N)cc(OC)c1OC` [TRIMETHOPRIM], the inhibition zone (IZ) turned out to be 30 mm in the test on Escherichia coli [17]; 42 mm in the test with Escherichia coli [18]; 36 mm in the test with Escherichia coli [19]; 44 mm with Escherichia coli [25]; 24 mm in the test with Escherichia coli [26]; 31 mm with Escherichia coli [27]. For the same compound, the inhibition zone (IZ) with Escherichia coli [28] was 32 mm; with Escherichia coli [29], 36 mm. Besides, the IZ in the test with Escherichia coli [20] is 26 mm; in the test on Escherichia coli [30], 38 mm; with Escherichia coli [31] it was 33 mm; with Escherichia coli [32] it was 40 mm. For the same compound, the MBC in the test on Escherichia coli [21] was 8 µg/mL (≈ 27.6 µM); with Escherichia coli [22], 1 µg/mL (≈ 3.44 µM); with Escherichia coli [23], 4 µg/mL (≈ 13.8 µM); against Escherichia coli [24], 1 µg/mL (≈ 3.44 µM). Moreover, the MIC against Escherichia coli [21] was 2 µg/mL (≈ 6.89 µM); against Escherichia coli [22] it was 0.25 µg/mL (≈ 0.861 µM); against Escherichia coli [23], 2 µg/mL (≈ 6.89 µM); against Escherichia coli [24], 0.5 µg/mL (≈ 1.72 µM).
